Type in all cases: binding, HIV-1
Experiment [1] concerns 234 nt NL4-3 RRE RNA. The experiment is described as follows: SHAPE-MaP footprinting. The conditions noted are these: cutoff +/- 0.3.
Experiment [2] relates to 5'-32P labeled RRE SL-IIB. The experiment is described as follows: RNase footprinting. The conditions noted are these: branched peptide 0-20 μM, concentration-dependent, upper stem region. The method in brief: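 RRE SL-IIB dephosphorylated, then 5′-end labeled with [γ-32P]ATP and T4 polynucleotide kinase. Labeled RNA (10 nM) plus unlabeled SL-IIB (200 nM) refolded (95 °C 3 min, snap-cooled on ice). Incubated with peptide on ice 4 h in 10 mM Tris pH 7, 100 mM KCl, 10 mM MgCl2. RNase V1 0.002 Units, 10 min on ice; quenched. Run on 12% PAGE/7.5 M urea beside an alkaline hydrolysis ladder. Read by autoradiography.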

Experiment [3] deals with 2-AP-labeled RRE SL-IIB RNA. The conditions noted are these: for Kd: at least duplicate, ± SD. Summed up:
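2-AP-labelled RRE SL-IIB RNA (0.1 μM, refolded at 95 °C for 3 min and snap-cooled) with 10-fold excess unlabelled competitor (loop/bulge-deleted RRE RNA, RRE SL-IIB DNA or TAR RNA). Branched peptide titrated 0-20 μM in phosphate buffer (10 mM KPi, 100 mM KCl, 1 mM MgCl2, 20 mM NaCl, pH 7.0). Excitation 310 nm; fluorescence decrease at 372 nm. Kd from Hill-equation fit; at least duplicate, SD.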

Like-named read-outs stand apart in the source and are kept apart here.

As usually defined, the Kd is the concentration at which binding is half-saturated.

In the case of (DLL)2KLGBY [4B3], the “change in 1M7 reactivity” value in experiment [1] (1:1 RNA:BP ratio) is “decreased reactivity was observed at nt 28”; in experiment [1] (in the presence of 4B3, ratio not stated), “nt 46, which forms non-canonical base pairing upon Rev,[12] exhibited increased reactivity”. Also, in experiment [2], the “protection from RNase V1 cleavage” value was “reduced cleavage at G53, C54, and C65”. Besides, the Kd in experiment [3] (RRE IIB in the presence of 10× RRE DNA) was 1480 ± 30 nM; in experiment [3] (RRE IIB in the presence of 10× TAR RNA), 3520 ± 520 nM. Also, the “loss of binding affinity” value in experiment [3] (in the presence of No Bulge RRE RNA competitor) and in experiment [3] (in the presence of RRE DNA competitor) was roughly 3 fold in each case. The “increase of Kd against RRE IIB” value in experiment [3] (in the presence of TAR RNA competitor) was “approximately 10 fold”.

The values above are taken from publication PMC6476629 (Bioorganic & medicinal chemistry, 2019).
